Experimental data gathered from unrelated publications.
Target: Serine/threonine-protein kinase SIK3 (SIK3, Homo sapiens, UniProt Q9Y2K2)

SMILES	effect on	method	tested at	remaining binding [%]
O=C(NCCCN1CCOCC1)c1ccc(Nc2nccc(-c3cc4ccccc4s3)n2)cc1	binding	competition with immobilised ligand	1 µM	95
c1cnn2ncc(-c3ccnc(N4CCC45COC5)n3)c2c1	binding	–	1 µM	70
CC(=O)Nc1c(C(C)=O)c(=O)n(C)c2nc(-c3ccc(Cl)cc3Cl)c(-c3ccc(Cl)cc3)cc12	cell-free assay	competition with immobilised ligand	1 µM	100
C[C@H]1CCN(c2nccc(-c3cnn4ncccc34)n2)C1	binding	–	1 µM	66
CNC(=O)[C@@H]1CC[C@@H](n2c(-c3ccc4cnccc4c3)nc3ccc(C(=O)NCc4cccc(C(N)=O)c4)cc32)C1	binding	competition with immobilised ligand	1 µM	88
c1cncc(-c2cccc(Nc3nccc(NC4CCCCC4)n3)c2)c1	binding	competition with immobilised ligand	10 µM	83
CC1CCCN1c1nccc(-c2cnn3ncccc23)n1 (centres unmarked)	binding	–	1 µM	94
O=C(c1ccc(Nc2ncc(Cl)c(-c3cc4ccccc4s3)n2)cc1)N1CCC(N2CCCC2)CC1	binding	competition with immobilised ligand	1 µM	98
O=C(O)[C@H]1[C@H](Cn2nnc3ccccc3c2=O)CC[C@@H]1C(=O)c1ccc(OCCC2CCOCC2)cc1	cell-free assay	competition with immobilised ligand	1 µM	61
O=C(Nc1c[nH]nc1C(=O)NC1CCNCC1)c1cc(F)cc(F)c1	binding	competition with immobilised ligand	1 µM	66
CN(C)c1ncc(F)c(-c2cnn3ncccc23)n1	binding	–	1 µM	87
CCC(=O)N[C@@H]1CC[C@H](C(=O)N(C)c2ccc(-c3nc4ccccc4o3)cc2)C1	cell-free assay	competition with immobilised ligand	1 µM	100
Cc1cnc(Nc2ccc(C(=O)N3CCC(N4CCCC4)CC3)cc2)nc1-c1cc2ccccc2s1	binding	competition with immobilised ligand	1 µM	61
CN(C)CC#Cc1ccc(OCCCc2sc(N3CCc4cccc(C(=O)Nc5nc6ccccc6s5)c4C3)nc2C(=O)O)c(F)c1	cell-free assay	competition with immobilised ligand	1 µM	77
COc1cnc(Nc2cccc(S(N)(=O)=O)c2)nc1N1CCN(c2ccccc2)C(=O)C1	binding	competition with immobilised ligand	1 µM	90
NS(=O)(=O)c1cc(NC(=O)Cc2ccccc2)ccc1Oc1cccc(Cl)c1	cell-free assay	competition with immobilised ligand	1 µM	87
N[C@H]1CCN(c2nccc(-c3cnn4ncccc34)n2)C1	binding	–	1 µM	100
CCN1CCN(Cc2ccc(C(=O)Nc3ccc(C)c(Oc4ccc5c(c4)CC(=O)N5)c3)cc2C(F)(F)F)CC1	binding	competition with immobilised ligand	1 µM	100
CN(c1nccc(-c2cnn3ncccc23)n1)C1CC1	binding	–	1 µM	100
O=C(NCCCC1CCCCC1)c1ccc(CNC(=O)c2cnn(-c3ccccc3)c2C(F)(F)F)cc1	cell-free assay	competition with immobilised ligand	0.1 µM	76
